ChEMBL document CHEMBL3400034, “Design, synthesis and biological evaluation of di-substituted noscapine analogs as potent and microtubule-targeted anticancer agents” (Bioorg Med Chem Lett, 2015)
Values belong to the molecule of their own block, whether it stands above or below them. The source made the active and inactive calls. The calls are words filed in the database; no cut-off is given here.

How the values were obtained:
[1] = biological target: T1, Tubulin (Bos taurus) (UniProt Q6B856+Q862L2+Q862F3); experiment: Inhibition of bovine brain tubulin polymerization incubated for 10 to 30 mins by spectrophotometry based light scattering assay
Method in brief: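 Polymerisation of 12 µM tubulin followed by turbidity (light scattering) at 350 nm. Compound range 0–25 µM, over 30 min. Reported as relative absorbance.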

[2] = tested on: MDA-MB-231; experiment: Cytotoxicity activity against human MDA-MB-231 cells after 48 hrs by MTT assay; type: functional, cell-based; settings: MDA-MB-231, 48 h
Method in brief: (§1)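 Cells exposed for 48 h to increasing gradient concentrations. Proliferation read by MTT assay as percentage cell survival. IC50 is the drug concentration giving 50% inhibition of proliferation.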

[3] = tested on: MDA-MB-231; experiment: Induction of apoptosis in human MDA-MB-231 cells assessed as increase in cleaved PARP protein level at 10 uM after 24 hrs by immunoblot method; type: functional, cell-based
Method in brief: (§2)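 Protein lysates from treated and control MDA-MB-231 cells analysed by immunoblot, probed for survivin and cleaved PARP, with β-actin as loading control.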

[4] = tested on: MDA-MB-231; experiment: Induction of apoptosis in human MDA-MB-231 cells assessed as reduction in survivin protein expression at 10 uM after 24 hrs by immunoblot method; type: functional, cell-based; method in brief: as §2
[5] = tested on: MDA-MB-231; experiment: Induction of cell cycle arrest in human MDA-MB-231 cells assessed as accumulation at G2/M phase at 10 uM after 12 to 48 hrs by propidium iodide staining based FACS method; type: functional
Method in brief: (§3)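 MDA-MB-231 cells treated for 0–48 h (compounds at 10 µM or 25 µM depending on analog); DNA stained with propidium iodide and cell cycle profiles read by flow cytometry; G2/M (4N DNA) and sub-G1 (apoptotic index) populations quantified at each time point.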

[6] = biological target: T1, Tubulin (Bos taurus); experiment: Inhibition of bovine brain tubulin polymerization at 25 uM incubated for 10 to 30 mins by spectrophotometry based light scattering assay
Method in brief: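 Assembly of 12 µM tubulin followed by turbidity (light scattering) at 350 nm over 30 min with compound at 0–25 µM; relative absorbance compared with control.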

[7] = tested on: MDA-MB-231; experiment: Induction of apoptosis in human MDA-MB-231 cells assessed as accumulation at subG1 phase at 10 uM after 12 to 48 hrs by propidium iodide staining based FACS method; type: functional, cell-based; method in brief: as §3
[8] = tested on: MDA-MB-231; experiment: Induction of apoptosis in human MDA-MB-231 cells assessed as increase in caspase-3/7 activity by measuring Z-DEVD-aminoluciferin cleavage at 10 uM after 24 hrs by luminescence plate reader based method; type: functional, cell-based
Method in brief: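 Lysates from treated and control MDA-MB-231 cells assayed for caspase-3/7 activity by luminescence from cleavage of Z-DEVD-aminoluciferin substrate; activity expressed relative to untreated control.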

[9] = biological target: Tubulin (Bos taurus, UniProt Q6B856+Q862L2+Q862F3); experiment: (§4) Binding affinity to bovine brain tubulin assessed as reduction in tubulin intrinsic tryptophan fluorescence intensity incubated for 45 mins by spectrophotometry based fluorescence titration assay
Method in brief: (§5)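 Tubulin binding measured as quenching of intrinsic tryptophan fluorescence across increasing compound concentrations. KD derived from double reciprocal plots. Mean ± S.D. of three independent experiments, each performed in triplicate.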

[10] = biological target: T1, Tubulin (Bos taurus); experiment: as §4; method in brief: as §5
[11] = Cytotoxicity activity against human PC3 cells after 48 hrs by MTT assay; type: functional, cell-based; settings: PC-3, 48 h; method in brief: as §1
[12] = tested on: MDA-MB-231; experiment: Induction of cell death in human MDA-MB-231 cells at 25 uM after 48 hrs by propidium iodide staining based FACS method; type: functional
Method in brief: (§6)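 MDA-MB-231 cells treated for 0–48 h, with samples at several time points. Concentration was 10 µM for some analogs and 25 µM for others. DNA stained with propidium iodide and analysed by flow cytometry. 2N DNA scored as G1, 4N as G2/M, below 2N as sub-G1 (apoptotic index).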

[13] = tested on: MDA-MB-231; experiment: Induction of apoptosis in human MDA-MB-231 cells assessed as increase in cleaved PARP protein level at 25 uM after 24 hrs by immunoblot method; type: functional, cell-based
Method in brief: (§7)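 Lysates from treated and control cells run on immunoblots. Probed for survivin and cleaved PARP, with β-actin as loading control.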

[14] = tested on: MDA-MB-231; experiment: Induction of apoptosis in human MDA-MB-231 cells assessed as accumulation at subG1 phase at 25 uM after 12 to 48 hrs by propidium iodide staining based FACS method; type: functional, cell-based; method in brief: as §6
[15] = tested on: MDA-MB-231; experiment: Induction of cell cycle arrest in human MDA-MB-231 cells assessed as accumulation at G2/M phase at 25 uM after 12 to 48 hrs by propidium iodide staining based FACS method; type: functional; method in brief: as §6
[16] = tested on: MDA-MB-231; experiment: Induction of apoptosis in human MDA-MB-231 cells assessed as reduction in survivin protein expression at 25 uM after 24 hrs by immunoblot method; type: functional, cell-based; method in brief: as §7
[17] = tested on: MDA-MB-231; experiment: Induction of apoptosis in human MDA-MB-231 cells assessed as increase in caspase-3/7 activity by measuring Z-DEVD-aminoluciferin cleavage at 25 uM after 24 hrs by luminescence plate reader based method; type: functional, cell-based
Method in brief: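 Lysates from treated and control cells assayed for caspase-3/7 activity. Read-out was luminescence from cleavage of Z-DEVD-aminoluciferin, expressed relative to control.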

[18] = tested on: MDA-MB-231; experiment: Induction of cell death in human MDA-MB-231 cells at 10 uM after 48 hrs by propidium iodide staining based FACS method; type: functional; method in brief: as §6

- inhibition [1]: Dose-dependent effect
- inhibition [6]: Active
- Kd [9]: 55 µM
- Activity [10]: Dose-dependent effect
Compound: COc1ccc2c(c1O)C(=O)O[C@@H]2[C@H]1c2c(c(Br)c3c(c2OC)OCO3)CCN1C
- IC50 [2]: 2.2 µM
- Activity [3]: Active
- Activity [4]: inactive
- Activity [5]: 15%
- Activity [7]: Active
- Activity [8]: Active
- IC50 [11]: 5.6 µM

Compound: CCNC(=O)Oc1c(OC)ccc2c1C(=O)O[C@@H]2[C@H]1c2c(c(Br)c3c(c2OC)OCO3)CCN1C
- Activity [12]: 80%
- inhibition [1]: Dose-dependent effect
- Activity [13]: Active
- IC50 [2]: 3.9 µM
- Activity [14]: Active
- Activity [15]: 15%
- Activity [16]: Active
- Activity [17]: Active
- Kd [9]: 26 µM
- Activity [10]: Dose-dependent effect
- IC50 [11]: 22 µM

Compound: COc1ccc2c(c1OC(=O)NCc1ccccc1)C(=O)O[C@@H]2[C@H]1c2c(c(Br)c3c(c2OC)OCO3)CCN1C
- Activity [12]: 80%
- inhibition [1]: Dose-dependent effect
- Activity [13]: Active
- IC50 [2]: 20 µM
- Activity [14]: Active
- Activity [15]: 15%
- Activity [16]: Active
- Activity [17]: Active
- Kd [9]: 21 µM
- Activity [10]: Dose-dependent effect
- IC50 [11]: 49.4 µM

Compound: COc1ccc2c(c1OC(C)=O)C(=O)O[C@@H]2[C@H]1c2c(c(Br)c3c(c2OC)OCO3)CCN1C
- inhibition [1]: Dose-dependent effect
- IC50 [2]: 2.5 µM
- Activity [3]: Active
- Activity [4]: inactive
- Activity [18]: 80%
- Activity [5]: 15%
- Activity [7]: Active
- Activity [8]: Active
- Kd [9]: 44 µM
- Activity [10]: Dose-dependent effect
- IC50 [11]: 48.9 µM
